According to ChEMBL document CHEMBL1147479, “Synthesis and biological evaluation of benzimidazole-4,7-diones that inhibit vascular smooth muscle cell proliferation” (Bioorg Med Chem Lett, 2004):

organism: Rattus norvegicus; test: Inhibitory activity against the PDGF-induced proliferation of rat aortic smooth muscle cell (RAoSMC); type: functional, organism-based
Procedure, shortened: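 Smooth muscle cells isolated from rat thoracic aorta, kept in DMEM with 10% FBS. Seeded in triplicate at 1×10³ cells/well and grown 24 h, then starved in 0.2% FBS for 72 h. Treated for 48 h in DMEM with PDGF (5 ng/mL) and 5% FBS. Proliferation read by WST-1 uptake (colorimetric); IC50 derived by comparison with mycophenolic acid standard.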

SMILES | IC50 [nM]
O=C1C(Cl)=C(Nc2ccccc2)C(=O)c2[nH]cnc21 | 5500
O=C1C(Cl)=C(Nc2cccc(Br)c2)C(=O)c2[nH]cnc21 | 1600
O=C1C(Br)=C(Nc2ccc(F)cc2)C(=O)c2[nH]cnc21 | 1000
O=C1C(Br)=C(Nc2cccc(I)c2)C(=O)c2[nH]cnc21 | 2500
Cc1nc2c([nH]1)C(=O)/C(=N/c1ccc(F)c(F)c1F)C(Cl)=C2O | 1100
COc1ccc(OC)c2[nH]cnc12 | > 100000
Cc1nc2c([nH]1)C(=O)/C(=N/c1ccccc1)C(Cl)=C2O | 800
Cc1ccc(NC2=C(Br)C(=O)c3nc[nH]c3C2=O)cc1 | 1000
Cc1nc2c([nH]1)C(=O)/C(=N/c1cccc(Br)c1)C(Cl)=C2O | 1000
Cc1nc2c([nH]1)C(=O)/C(=N/c1ccc(F)cc1)C(Cl)=C2O | 3000
O=C1C(Cl)=C(Nc2ccccc2)C(=O)c2[nH]c(C(F)(F)F)nc21 | 50000
Cc1nc2c([nH]1)C(=O)/C(=N/c1cccc(Cl)c1)C(Cl)=C2O | 900
O=C1C(Cl)=C(Nc2cccc(Cl)c2)C(=O)c2[nH]cnc21 | 1400
O=C1C(Cl)=C(Nc2cccc(I)c2)C(=O)c2[nH]cnc21 | 1300
O=C1C(Br)=C(Nc2ccc(Cl)cc2)C(=O)c2[nH]cnc21 | 4000
O=C1C(Br)=C(Nc2ccccc2)C(=O)c2[nH]cnc21 | 1100
O=C1C(Cl)=C(Nc2ccc(I)cc2)C(=O)c2[nH]c(C(F)(F)F)nc21 | 25000
O=C1C(Cl)=C(Nc2ccc(Cl)cc2)C(=O)c2[nH]c(C(F)(F)F)nc21 | 15000

SMILES | IC50 [nM]
Cc1ccc(NC2=C(Cl)C(=O)c3nc(C(F)(F)F)[nH]c3C2=O)cc1 | 40000
COc1ccc(OC)c2[nH]c(C)nc12 | > 100000
O=C1C(Cl)=C(Nc2ccc(I)cc2)C(=O)c2[nH]cnc21 | 1300
O=C1C(Cl)=C(Nc2ccc(F)cc2)C(=O)c2[nH]c(C(F)(F)F)nc21 | 12000
Cc1nc2c([nH]1)C(=O)/C(=N/c1ccc(I)cc1)C(Cl)=C2O | 1000
O=C1C(Cl)=C(Nc2ccc(F)cc2)C(=O)c2[nH]cnc21 | 1200
Cc1nc2c([nH]1)C(=O)/C(=N/c1ccc(F)cc1F)C(Cl)=C2O | 1200
Cc1ccc(NC2=C(Cl)C(=O)c3nc[nH]c3C2=O)cc1 | 1400
O=C1C(Cl)=C(Nc2ccc(C(F)(F)F)cc2)C(=O)c2[nH]cnc21 | 2500
O=C1C(Cl)=C(Nc2ccc(C(F)(F)F)cc2)C(=O)c2[nH]c(C(F)(F)F)nc21 | 20000
Cc1ccc(NC2=C(Cl)C(=O)c3nc(C)[nH]c3C2=O)cc1 | 800
Cc1nc2c([nH]1)C(=O)/C(=N/c1ccc(Cl)cc1)C(Cl)=C2O | 2800
O=C1C(Cl)=C(Nc2ccc(F)c(F)c2)C(=O)c2[nH]cnc21 | 1100
Cc1nc2c([nH]1)C(=O)/C(=N/c1ccc(Cl)cc1Cl)C(Cl)=C2O | 800
O=C1C(Br)=C(Nc2ccc(C(F)(F)F)cc2)C(=O)c2[nH]cnc21 | 3100
Cc1nc2c([nH]1)C(=O)/C(=N/c1cccc(Cl)c1Cl)C(Cl)=C2O | 600
Cc1nc2c([nH]1)C(=O)/C(=N/c1ccc(C(F)(F)F)cc1)C(Cl)=C2O | 600
COc1c(C)c2c(c(O)c1C/C=C(\C)CCC(=O)O)C(=O)OC2 [MYCOPHENOLIC ACID] | 1000
